The results in this text go back to ChEMBL document CHEMBL4665728, “Synthesis and evaluation of 1,2,4-oxadiazole derivatives as potential anti-inflammatory agents by inhibiting NF-κB signaling pathway in LPS-stimulated RAW 264.7 cells” (Bioorg Med Chem Lett, 2020).

The structures appear in SMILES notation. Active and inactive are the calls of the source. The calls are words filed in the database; no cut-off is given here.

Data set [1] in a line: Cytotoxicity against mouse RAW 264.7 assessed as cell viability at 20 uM incubated for 24 hrs by MTT assay (reference value: 100%). It counts as cell-based, RAW264.7. To be noted: RAW 264.7 cells, read-out: Activity. The method, boiled down: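 MTT viability of RAW264.7 cells at 20 µM, expressed as percent of DMSO vehicle control (100%); above 75% viability counted as non-toxic; doxorubicin used as control drug.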

The test system of data set [2] is RAW264.7. The experiment in a line: Antiinflammatory activity against mouse RAW264.7 cells assessed as inhibition of LPS-stimulated NO production at 20 uM relative to control. On the set-up: scale not given: the % may be the effect or the level left. It counts as functional. The method, boiled down:
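NO production by RAW264.7 cells stimulated with LPS; inhibitory ratio expressed relative to the LPS-treated group.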

For data set [3], the system named is RAW264.7. In words: Antiinflammatory activity against mouse RAW264.7 cells assessed as inhibition of LPS-stimulated NO production. It counts as functional, cell-based. The method, boiled down: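 IC50 for inhibition of NO release by LPS-stimulated RAW264.7 macrophages; IC50 taken as the mean of three independent experiments.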
Data set [4] concerns RAW264.7. In words: Antiinflammatory activity against mouse RAW264.7 cells assessed as inhibition of TNFalpha-stimulated NF-kappaB activation by luciferase assay. It counts as functional, cell-based.
Data set [5] concerns RAW264.7. The experiment in a line: Antiinflammatory activity against mouse RAW264.7 cells assessed as reduction in LPS-induced p65 phosphorylation at 3 to 6 uM incubated for 45 mins by Western blot analysis. It counts as functional, cell-based. To be noted: dose microM 3-6, time 45.0 min. Put shortly: (§1)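 RAW264.7 cells treated with a range of concentrations for 45 min; phospho-p65, p65, IκBα and β-actin detected by Western blot; three independent experiments.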
Background: In western blotting, separated proteins are transferred to a membrane and probed.

Data set [6] deals with RAW264.7. The experiment in a line: Antiinflammatory activity against mouse RAW264.7 cells assessed as degradation in LPS-induced IkappaBalpha phosphorylation at 3 to 6 uM incubated for 45 mins by Western blot analysis. It counts as functional, cell-based. The conditions noted are these: dose microM 3-6, time 45.0 min. The method, boiled down:
as §1

The test system of data set [7] is RAW264.7. The experiment in a line: Antiinflammatory activity against mouse RAW264.7 cells assessed as reduction in LPS-induced IkappaBalpha phosphorylation at 3 to 6 uM incubated for 45 mins by Western blot analysis. It counts as functional, cell-based. The conditions noted are these: dose microM 3-6, time 45.0 min. Put shortly: as §1
The subject of data set [8] is RAW264.7. The experiment in a line: Antiinflammatory activity against mouse RAW264.7 cells assessed as inhibition of LPS-stimulated iNOS protein expression at 3 to 6 uM preincubated followed by LPS addition by Western blot analysis. To be noted: dose microM 3-6. It counts as functional, cell-based. Put shortly:
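iNOS protein in LPS-stimulated RAW264.7 cells detected by Western blotting; mean ± SD, n = 3.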

Data set [9] concerns RAW264.7. The experiment in a line: Antiinflammatory activity against mouse RAW264.7 cells assessed as reduction in LPS-induced TNFalpha mRNA expression at 3 to 6 uM incubated for 24 hrs by qRT-PCR analysis. It counts as functional, cell-based. To be noted: dose microM 3-6, time 24.0 hrs. The method, boiled down:
(§2)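 Cells co-treated with compound at several concentrations plus LPS (1 µg/mL) for 24 h; IL-6, IL-1β and TNFα mRNA by qRT-PCR, expressed as ratio to reference gene; mean ± SD, n = 3.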
Background: In qPCR the cycle at which signal appears reflects the starting amount.

Data set [10] deals with RAW264.7. The experiment in a line: Cytotoxicity against mouse RAW 264.7 assessed as reduction in cell viability up to 100 uM incubated for 24 hrs by MTT assay. It counts as cell-based. The conditions noted are these: raw264.7, 24 h. The method, boiled down:
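MTT viability of RAW264.7 cells across 0 to 100 µM, compared with vehicle control.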
For orientation: Tetrazolium dyes change colour on reduction, which living cells bring about.

Data set [11] deals with RAW264.7. In words: Antiinflammatory activity against mouse RAW264.7 cells assessed as inhibition of LPS-stimulated nuclear translocation of p65 at 20 uM preincubated for 1 hr followed by LPS addition and measured after 24 hrs by fluorescence microscopic method. It counts as functional, cell-based. Put shortly: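 RAW264.7 cells pretreated 1 h, then stimulated with LPS (1 µg/mL) or vehicle for 24 h; p65 immunostained and localisation viewed in overlaid fluorescence images; three individual experiments.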

The subject of data set [12] is RAW264.7. In words: Antiinflammatory activity against mouse RAW264.7 cells assessed as reduction in LPS-induced IL6 mRNA expression at 3 to 6 uM incubated for 24 hrs by qRT-PCR analysis. It counts as functional, cell-based. The conditions noted are these: dose microM 3-6, time 24.0 hrs. Put shortly:
as §2

The subject of data set [13] is RAW264.7. The experiment in a line: Antiinflammatory activity against mouse RAW264.7 cells assessed as reduction in LPS-induced IL1beta mRNA expression at 3 to 6 uM incubated for 24 hrs by qRT-PCR analysis. It counts as functional, cell-based. The conditions noted are these: dose microM 3-6, time 24.0 hrs. The method, boiled down:
as §2

For `COc1ccc(-c2nc(-c3ccc4[nH]ccc4c3)no2)cc1`, in [1], the viability at 24 h, 20 µM came to 41.3%.
Regarding `Fc1ccccc1-c1nc(-c2ccc3[nH]ccc3c2)no1`, the viability at 24 h, 20 µM in data set [1] stood at 26.4%.
Still for that read-out and setting: with `Oc1ccc(-c2nc(-c3ccc4[nH]ccc4c3)no2)cc1` the figure was 36.5%; with `COc1ccccc1-c1nc(-c2ccc3[nH]ccc3c2)no1`, 45%.
Take `C(=C\c1noc(-c2ccccc2)n1)/c1ccccc1`: the viability at 24 h, 20 µM in data set [1] was 28.2%.
On the same count and under the same terms, with `Cc1ccc(-c2nc(-c3ccc4[nH]ccc4c3)no2)cc1` the figure was 51.2%.
With `c1ccc(-c2nc(-c3ccc4[nH]ccc4c3)no2)cc1`, in data set [1], the viability at 24 h, 20 µM was determined as 79.4%. The Activity in the data set on RAW264.7 [2] came to 46.76%.
Consider `c1ccc(-c2nc(-c3ccc4ccccc4c3)no2)cc1`, for which the viability at 24 h, 20 µM in [1] turned out to be 86.2%. In the data set with RAW264.7 [2], the Activity is on record as 63.58%.
For `c1ccc(-c2noc(-c3ccccc3)n2)cc1`, the viability at 24 h, 20 µM in [1] came to 42.1%.
The IC50 is the concentration that gives 50% inhibition. In the case of `C[C@@H]1C[C@H]2[C@@H]3CCC4=CC(=O)C=C[C@]4(C)[C@@]3(F)[C@@H](O)C[C@]2(C)[C@@]1(O)C(=O)CO` [DEXAMETHASONE], the half-inhibitory concentration (IC50) with RAW264.7 [3] came to 4.16 µM.
For the molecule `CSc1ccc(-c2nc(-c3ccc4[nH]ccc4c3)no2)cc1`, the viability at 24 h, 20 µM in data set [1] came to 22.8%.
For `c1cc2cc(-c3noc(C4CCC4)n3)ccc2[nH]1`, in data set [1], the viability at 24 h, 20 µM was found to be 85.4%. The Activity with RAW264.7 [2] is 57.58%.
Regarding `C#Cc1ccc(-c2nc(-c3ccc4[nH]ccc4c3)no2)cc1`, the viability at 24 h, 20 µM in data set [1] amounted to 23.6%.
`c1ccc(-c2nc(-c3c[nH]c4ccccc34)no2)cc1`: the viability at 24 h, 20 µM in data set [1] was determined as 11.6%.
Turning to `c1ccc(-c2nc(-c3ccncc3)no2)cc1`, the viability at 24 h, 20 µM in [1] is 89%. In the data set with RAW264.7 [2], the Activity was found to be 43.13%.
Turning to `Fc1ccc(-c2nc(-c3ccc4[nH]ccc4c3)no2)cc1`, the viability at 24 h, 20 µM in [1] was 16.8%.
With `Cc1ccccc1-c1nc(-c2ccc3[nH]ccc3c2)no1`, in data set [1], the viability at 24 h, 20 µM stood at 85.3%. Moreover, the Activity in the data set with RAW264.7 [2] stood at 47.22%.
The corresponding values for `c1ccc(-c2nc(C3CCCC3)no2)cc1` are 85.4% and 34.28%.
As for `Fc1cccc(-c2nc(-c3ccc4[nH]ccc4c3)no2)c1`, the viability at 24 h, 20 µM in data set [1] is 17.2%.
Turning to `c1ccc(Cc2noc(-c3ccccc3)n2)cc1`, the viability at 24 h, 20 µM in data set [1] came out at 89.6%. In the data set on RAW264.7 [2], the Activity was found to be 39.33%.
As for `c1ccc(-c2nc(-c3cccc4[nH]ccc34)no2)cc1`, the IC50 with RAW264.7 [3] is 27 µM; with RAW264.7 [4] it was 13.8 µM. For the same molecule, the viability at 24 h, 20 µM in data set [1] was 64.3%. Besides, in the data set on RAW264.7 [2], the Activity worked out at 45.71%.
On to `CC(C)C[C@H](NC(=O)[C@H](Cc1ccccc1)NC(=O)c1cnccn1)B(O)O` [BORTEZOMIB], for which the half-maximal inhibitory concentration (IC50) in the data set on RAW264.7 [4] came to 0.03 µM.
Consider `c1coc(-c2nc(-c3ccc4[nH]ccc4c3)no2)c1`, for which the IC50 with RAW264.7 [3] was 12.8 µM; in the data set with RAW264.7 [4], 1.35 µM. In addition, the outcome with RAW264.7 [5], with RAW264.7 [8] and with RAW264.7 [11] was Active. The Activity entry with RAW264.7 [6] was “Dose-dependent effect”; in the data set on RAW264.7 [7], “Dose-dependent effect”; in the data set on RAW264.7 [9], “Dose-dependent effect”; with RAW264.7 [10], “Non-Toxic”; in the data set with RAW264.7 [12], “Dose-dependent effect”; in the data set with RAW264.7 [13], “Dose-dependent effect”. Further, in the data set with RAW264.7 [2], the Activity is listed as 86.6%. Further, the viability at 24 h, 20 µM in data set [1] turned out to be 99%.
For `c1ccc(-c2nc(-c3cnccn3)no2)cc1`, the viability at 24 h, 20 µM in data set [1] was 46.2%.
Still for that read-out and setting: with `C1=CCC(c2nc(-c3ccc4[nH]ccc4c3)no2)C1` the figure was 24.3%.
Consider `COc1cccc(-c2nc(-c3ccc4[nH]ccc4c3)no2)c1`, for which, in data set [1], the viability at 24 h, 20 µM came to 88.1%. Moreover, in the data set with RAW264.7 [2], the Activity was found to be 53.94%.
The corresponding values for `c1ccc(-c2nc(-c3cccc4ccccc34)no2)cc1` are 90.4% and 59.89%.
Turning to `c1ccc(-c2nc(Cc3cccc4ccccc34)no2)cc1`, the viability at 24 h, 20 µM in [1] was determined as 92.8%. Also, the Activity in the data set with RAW264.7 [2] was 41.64%.
As to `c1ccc(-c2nc(-c3ccc4cc[nH]c4c3)no2)cc1`, the viability at 24 h, 20 µM in data set [1] is 31%.
Regarding `c1cc2cc(-c3noc(C4CCOCC4)n3)ccc2[nH]1`, the viability at 24 h, 20 µM in data set [1] worked out at 95.7%. Further, the Activity in the data set with RAW264.7 [2] was 2.75%.
The corresponding values for `c1ccc(-c2nc(Cc3cccs3)no2)cc1` are 85.2% and 48.24%.
Take `c1cc2cc(-c3noc(C4CCCCC4)n3)ccc2[nH]1`: in data set [1], the viability at 24 h, 20 µM worked out at 68.8%.
